# This is one part of a sample in which hits are shown more often than they occur.
# bCat KO growth = beta-catenin-lacking colon tumor cell growth suppression; hit rate 1.5% among 140,000; viability, % at 10 µM; HCT116 beta-catenin knockout viability, CellTiter-Glo, 60 h; hits give low values;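 active = viability at or under a set limit, the compound median less 4 SD, cut at about 6% in these data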;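 also: 0% = Hyamine 1622 control at 20 µM and 100% = untreated cell control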
# Lung fibro prol = blocks proliferation of human lung fibroblasts; LL 47 human lung fibroblast viability, ATP luminescence; hits give low values; viability, % at 10 µM; hit rate 1.1% among 85,000; AID 719;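 active = viability at or below 50% in the single dose screen; inactive = viability above 50%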;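 also: compound exposure lasted 72 h before the ATP readout; 100% = median luminescence of untreated cell-only wells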
#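 Material: human LL 47 lung fibroblast cells; quantity: 1,150 cells/well; medium: IMEM plus 15% FBS; doses: 0.1% DMSO in all compound wells; timing: overnight attachment after seeding, then 72 h compound exposure at 37 °C; detection: CellTiter-Glo luminescence; measure: % viability of median cell-only signal; controls: cell-only wells, no compound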
# Phagocyt inh = macrophage phagocytosis inhibition; J774A.1 macrophage IgG-bead phagocytosis, imaging; inhibition, % at 5 µM; hit rate 0.07% among 110,000;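 active = inhibition above the mean of the plate negative controls plus 5 SD, cut at about 13% in these data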;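 also: phagocytic index as fraction of beads internalized from green versus red external bead signal; plate controls were DMSO negative control for no effect and cytochalasin-D positive control for full effect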
# H69AR inhibit = blocks growth of human H69AR lung tumor cells. H69AR lung tumor viability, ATP luminescence, 72 h; hits give low values. viability, % at 10 µM. hit rate 6% among 85,000;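 active = viability at or below 40%; inactive = viability above 40%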;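 also: multidrug resistant small cell line overexpressing MRP-1 efflux transporter; 100% = mean luminescence of untreated control wells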
# HUVEC inhibit = human endothelial cell proliferation inhibition; HUVEC proliferation, CellTiter-Glo luminescence, 72 h; hits give low values; viability, % at 10 µM (by protocol); hit rate 1.1% among 86,000; AID 648;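 active = viability at or below 30%; inactive = viability above 30%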;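 also: 100% = median luminescence of DMSO-only cell control wells on each plate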
# PTEN del growth = suppresses growth of cells with PTEN deletion; HCT116 PTEN-null viability, CellTiter-Glo, 60 h; hits give low values; viability, % at 10 µM; hit rate 1.2% among 140,000; AID 827;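 active = viability at or below a set limit, 4 SD under the median of all tested compounds, cut at about 3.7% in these data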;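 also: PTEN knockout HCT116 line with beta catenin targeted HCT116 as companion control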
# Active calls of the source: *; nt = no result shown; ! = not active in a repeat.
SMILES,bCat KO growth,Lung fibro prol,Phagocyt inh,H69AR inhibit,HUVEC inhibit,PTEN del growth
O=C(CSC1c2ccccc2-c2ccccc21)N/N=C/c1ccccc1O,9,41*,nt,18*,27*,12
O=C(COc1ccc(Cl)cc1)N1CCN(C/C=C/c2ccccc2)CC1,68,80,nt,27*,84,66
O=C(N/N=C1/CN2CCC1CC2)c1cc2ccccc2cc1O,76,75,nt,37*,108,75
Cc1cccc(-n2c(/C=C/c3ccc([N+](=O)[O-])o3)nc3ccccc3c2=O)c1,0.8*,nt,-5,nt,nt,0.6*
Cn1c(O)c(C=NC2CC3CCC2(C)C3(C)C)c(=O)[nH]c1=O (stereo not drawn),84,98,0,86,97,91
Nc1c(C(=O)NCCc2ccccc2)c2nc3ccccc3nc2n1CCN1CCOCC1,1.7*,92,0,1.6*,55,1.9*
Cc1cc(C)nc(/N=C(\N)c2c(O)[nH]c(=O)[nH]c2=O)n1,92,nt,-1,nt,nt,95
CC1SC2(CN3CCC2CC3)NC1=O (stereo not drawn),94,99,1,nt,104,107
Cc1cc2c(C(C)C)c(O)c(O)c(C=O)c2c(O)c1-c1c(C)cc2c(C(C)C)c(O)c(O)c(C=O)c2c1O,4.8*,28*!,nt,0.6*,3.0*,1.9*!
C=CCn1c(O)c(C(C)=NCc2cc(OC)cc(OC)c2)c(=O)[nH]c1=O,27,48*,3,38*,26*,32
O=C(NC1(C(F)(F)F)Oc2ccc(Cl)cc2O1)N1CCC2(CC1)OCCO2 (stereo not drawn),66,74,-1,32*,53,66
CC(C(=O)c1c[nH]c2ccccc12)N1CCSCC1 (stereo not drawn),101,96,nt,99,93,97
COc1ccc(C)cc1NC(=O)c1c(C)nn(Cc2ccccc2)c1Cl,98,nt,1,nt,nt,98
Nc1c2c(nc3sc4c(c13)CCCCC4)CCCC2,3.4*,nt,-8,nt,nt,7
N=c1n(CCO)c2ccccc2n1Cc1ccccc1,75,89,-1,86,94,73
CC12CCC(=O)C=C1CCC1C2CCC2(C)C(O)CCC12 (stereo not drawn),88,98,0,97,29*,93
COc1ccccc1-n1c(O)c(C=Nc2c(C)n(C)n(-c3ccccc3)c2=O)c(=O)[nH]c1=O,100,95,-1,102,87,105
CCCN(CC#CCOc1ccc(OC)cc1)CCC,72,97,nt,94,107,83
O=C(COc1ccccc1)N1CCN(C/C=C/c2ccccc2)CC1,82,94,2,65,91,80
CN1C2CCC1/C(=C/c1ccccn1)C(=O)/C2=C\c1ccccn1,1.8*,nt,11,nt,nt,1.8*
COC(=O)C[C@]1(C(=O)OC)CN(C#N)N(c2ccc(Cl)cc2)C12c1ccccc1-c1ccccc12,0.4*,5.2*,nt,0.6*,2.4*,1.2*
C[C@H](O)[C@H]1CC[C@H]2[C@@H]3CCC4=CC(=O)CC[C@]4(C)[C@H]3CC[C@]12C,88,nt,nt,nt,nt,81
CCCCn1c(NC(=O)c2ccc(Br)o2)c(C(=O)OCC)c2nc3ccccc3nc21,82,nt,-2,nt,nt,90
CC(C)C12CN3CCN(CC(C3)/C1=N\O)C2,98,94,1,105,96,102
CCCCCn1c(=O)c(C(=O)Nc2ccncc2)c(O)c2ccccc21,nt,49*,0,5.1*,69,nt
SMILES,bCat KO growth,Lung fibro prol,Phagocyt inh,H69AR inhibit,HUVEC inhibit,PTEN del growth
Cc1ccc(CN2C(=O)NC(=O)C3(Cc4c(nc5ccccn5c4=O)N4CCCCCC43)C2=O)cc1 (stereo not drawn),74,100,2,39*,88,55
CN[C@H]1C[C@H]2O[C@@](C)([C@H]1OC)n1c3ccccc3c3c4c(c5c6ccccc6n2c5c31)C(=O)NC4,2.1*,nt,nt,nt,nt,1.2*
CC(/C=N/NC(=O)c1n[nH]c2c1CCC2)=C\c1ccccc1,14,46*,7,23*,36,15
CC/C(=C\C=C\[C@@H]1C=C[C@@H]2CCC[C@H]2[C@@H]1C(=O)c1ccc[nH]1)[C@@H]1O[C@@H]([C@@H](C)C(=O)O)CC[C@@H]1C,19,38*,nt,15*,12*,27
C=CCn1c(O)c(C=Nc2ccc(N(CC)CC)cc2)c(=O)[nH]c1=O,97,91,nt,85,102,92
C[C@@H]1O[C@@H](O[C@H]2C[C@@H](O)[C@]3(CO)[C@H]4[C@H](O)C[C@]5(C)[C@@H](C6=CC(=O)OC6)CC[C@]5(O)[C@@H]4CC[C@]3(O)C2)[C@H](O)[C@H](O)[C@H]1O,5.7*,nt,nt,nt,nt,4
Cc1c2ccncc2c(C)c2c1[nH]c1ccccc12,1.3*,nt,nt,nt,nt,0.9*
COc1ccc(CN2CCN(c3ccccc3)CC2)c(C)c1C,70,nt,0,nt,nt,77
CCc1cc2c(s1)NC(=O)CN=C2c1cccs1,88,91,nt,23*,79,87
Nc1ccccc1C(=O)OCC(=O)N1CCc2ccccc21,114,108,0,90,89,96
c1ccc2cc3cc4ccccc4cc3cc2c1,nt,85,nt,101,90,nt
CCCCn1c(N)c(C(=O)NCCN2CCOCC2)c2nc3ccccc3nc21,74,93,0,57,65,71
CN1CCc2c(C#N)c(Cl)nc(Cl)c2C1,54,nt,-5,nt,nt,55
NCC1(c2ccc3c(c2)OCCO3)CCCC1,103,97,nt,100,112,101
CCCCCc1nc2c(c(=O)c3ccccc3n2C)c(=O)n1C1CCCCCC1,1.5*,nt,-8,nt,nt,1.6*
CCN(CC)c1ccc(N=Cc2c(O)n(CCC3=CCCCC3)c(=O)[nH]c2=O)cc1,58,89,-1,17*,71,47
CCCCCc1nc2ccccc2c(=O)n1-c1ccccc1[N+](=O)[O-],80,nt,nt,nt,nt,72
CCOC(=O)c1c(C)n(Cc2ccc3c(c2)OCO3)c2ccc(O)cc12,82,94,0,94,82,84
